Paper PMC5538437 (Genes & Development, 2017)
Each block holds one molecule with its values, some of them ahead of it.

Experiments:
[1] = system: 4EHP; assay: Pull-down / coimmunoprecipitation with 4EHP in HEK293T cell lysates; format: binding, human; conditions: Western blot
In short: (§1)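 Streptavidin-bead pull-down from RNase A-treated HEK293T lysates of cells expressing V5-SBP-tagged 4EHP or eIF4E (wild type or mutants). Co-bound endogenous GYF2, 4E-T and 4E-BP1 were probed; for 4EHP, co-expressed GFP-4E-BP1 was also probed, with V5-SBP-MBP as negative control. Inputs and bound fractions were analysed by Western blot with anti-V5, anti-GFP, anti-GYF2 and other antibodies, using ECL detection.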

[2] = system: eIF4E; assay: Pull-down / coimmunoprecipitation with eIF4E in HEK293T cell lysates; format: binding, human; conditions: streptavidin pull-down, Western blot
In short: as §1

[3] = system: endogenous GYF2; assay: Pull-down of GYF2 by tagged 4EHP in HEK293T cells; format: binding, human; conditions: Western blot
In short: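 Streptavidin pull-downs used HEK293T lysates containing RNase A and expressed V5-SBP-4EHP, wild type or mutants. V5-SBP-MBP was the negative control. Inputs (1–1.5%) and bound fractions (up to 30% for GYF2) were analysed by Western blot with anti-V5 and anti-GYF2 antibodies, using ECL detection.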

[4] = system: endogenous GYF1; assay: Pull-down of GYF1 by tagged 4EHP in HEK293T cells; format: binding, human; conditions: V5-SBP-4EHP, Western blot
[5] = biological target: T1, 4EHP used for ITC, wild type (human, UniProt O60573 1-245); assay: ITC
T1 sequence: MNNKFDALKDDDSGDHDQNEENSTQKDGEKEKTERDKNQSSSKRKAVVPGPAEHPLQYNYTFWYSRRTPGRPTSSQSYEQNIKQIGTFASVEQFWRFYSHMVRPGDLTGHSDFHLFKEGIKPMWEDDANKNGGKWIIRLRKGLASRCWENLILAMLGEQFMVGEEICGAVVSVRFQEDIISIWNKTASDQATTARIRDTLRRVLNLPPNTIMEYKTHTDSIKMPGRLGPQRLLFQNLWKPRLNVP

[6] = biological target: T2, 4EHP S99N used for ITC (human, UniProt O60573 1-245, S99N); assay: ITC
T2 sequence: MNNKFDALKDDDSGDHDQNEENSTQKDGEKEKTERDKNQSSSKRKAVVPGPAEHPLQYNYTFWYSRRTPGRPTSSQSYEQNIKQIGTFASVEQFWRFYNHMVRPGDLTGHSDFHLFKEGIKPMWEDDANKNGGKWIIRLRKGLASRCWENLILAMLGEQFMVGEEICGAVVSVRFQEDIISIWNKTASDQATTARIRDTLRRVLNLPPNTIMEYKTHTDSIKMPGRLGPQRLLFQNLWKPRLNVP

[7] = biological target: T3, 4EHP-His6 (residues A52–F234), RE-LL mutant, of the competition assays (human, UniProt O60573 52-234, R103L | E149L); assay: pull-down
T3 sequence: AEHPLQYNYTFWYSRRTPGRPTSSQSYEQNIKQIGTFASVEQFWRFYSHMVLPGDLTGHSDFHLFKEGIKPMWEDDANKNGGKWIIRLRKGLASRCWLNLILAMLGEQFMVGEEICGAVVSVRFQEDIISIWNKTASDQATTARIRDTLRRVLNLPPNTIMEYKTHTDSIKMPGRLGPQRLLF

B1: GYF1 A2+3*: GYF1 E86A, N95F; auxiliary site 2 mutant (listed as A2*) (protein, UniProt O75420 1-1035, looked up, variant E86A N95F)
GRB10-interacting GYF protein …: MAAETLNFGPEWLRALSGGGSVASPPPSPAMPKYKLADYRYGREEMLALYVKENKVPEELQDKEFAAVLQDEPLQPLALEPLTEEAQRNFSLSVFSVAVLRLMGKGAGPPLAGTSRGRGSTRSRGRGRGDSCFYQRSIEEGDGAFGRSPREIQRSQSWDDRGERRFEKSARRDGARCGFEEGGAGPRKEHARSDSENWRSLREEQEEEEEGSWRLGAGPRRDGDRWRSASPDGGPRSAGWREHGERRRKFEFDLRGDRGGCGEEEGRGGGGSSHLRRCRAPEGFEEDKDGLPEWCLDDEDEEMGTFDASGAFLPLKKGPKEPIPEEQELDFQGLEEEEEPSEGLEEEGPEAGGKELTPLPPQEEKSSSPSPLPTLGPLWGTNGDGDETAEKEPPAAEDDIRGIQLSPGVGSSAGPPGDLEDDEGLKHLQQEAEKLVASLQDSSLEEEQFTAAMQTQGLRHSAAATALPLSHGAARKWFYKDPQGEIQGPFTTQEMAEWFQAGYFSMSLLVKRGCDEGFQPLGEVIKMWGRVPFAPGPSPPPLLGNMDQERLKKQQELAAAALYQQLQHQQFLQLVSSRQLPQCALREKAALGDLTPPPPPPPQQQQQQLTAFLQQLQALKPPRGGDQNLLPTMSRSLSVPDSGRLWDVHTSASSQSGGEASLWDIPINSSTQGPILEQLQLQHKFQERREVELRAKREEEERKRREEKRRQQQQEEQKRRQEEEELFRRKHVRQQELLLKLLQQQQAVPVPPAPSSPPPLWAGLAKQGLSMKTLLELQLEGERQLHKQPPPREPARAQAPNHRVQLGGLGTAPLNQWVSEAGPLWGGPDKSGGGSSGLGLWEDTPKSGGSLVRGLGLKNSRSSPSLSDSYSHLSGRPIRKKTEEEEKLLKLLQGIPRPQDGFTQWCEQMLHTLSATGSLDVPMAVAILKEVESPYDVHDYIRSCLGDTLEAKEFAKQFLERRAKQKASQQRQQQQEAWLSSASLQTAFQANHSTKLGPGEGSKAKRRALMLHSDPSILGYSLHGSSGEIESVDDY
interaction with 4EHP in cells, overexpressed binding partner ([1]; HEK293T cells, GFP-tagged protein and V5-SBP-4EHP): did not affect binding to overexpressed 4EHP in human cells

B2: 4E-T: Hs 4E-T Q9NRA8, full-length (1–985) (protein)
chain: MDRRSMGETESGDAFLDLKKPPASKCPHRYTKEELLDIKELPHSKQRPSCLSEKYDSDGVWDPEKWHASLYPASGRSSPVESLKKELDTDRPSLVRRIVDPRERVKEDDLDVVLSPQRRSFGGGCHVTAAVSSRRSGSPLEKDSDGLRLLGGRRIGSGRIISARTFEKDHRLSDKDLRDLRDRDRERDFKDKRFRREFGDSKRVFGERRRNDSYTEEEPEWFSAGPTSQSETIELTGFDDKILEEDHKGRKRTRRRTASVKEGIVECNGGVAEEDEVEVILAQEPAADQEVPRDAVLPEQSPGDFDFNEFFNLDKVPCLASMIEDVLGEGSVSASRFSRWFSNPSRSGSRSSSLGSTPHEELERLAGLEQAILSPGQNSGNYFAPIPLEDHAENKVDILEMLQKAKVDLKPLLSSLSANKEKLKESSHSGVVLSVEEVEAGLKGLKVDQQVKNSTPFMAEHLEETLSAVTNNRQLKKDGDMTAFNKLVSTMKASGTLPSQPKVSRNLESHLMSPAEIPGQPVPKNILQELLGQPVQRPASSNLLSGLMGSLEPTTSLLGQRAPSPPLSQVFQTRAASADYLRPRIPSPIGFTPGPQQLLGDPFQGMRKPMSPITAQMSQLELQQAALEGLALPHDLAVQAANFYQPGFGKPQVDRTRDGFRNRQQRVTKSPAPVHRGNSSSPAPAASITSMLSPSFTPTSVIRKMYESKEKSKEEPASGKAALGDSKEDTQKASEENLLSSSSVPSADRDSSPTTNSKLSALQRSSCSTPLSQANRYTKEQDYRPKATGRKTPTLASPVPTTPFLRPVHQVPLVPHVPMVRPAHQLHPGLVQRMLAQGVHPQHLPSLLQTGVLPPGMDLSHLQGISGPILGQPFYPLPAASHPLLNPRPGTPLHLAMVQQQLQRSVLHPPGSGSHAAAVSVQTTPQNVPSRSGLPHMHSQLEHRPSQRSSSPVGLAKWFGSDVLQQPLPSMPAKVISVDELEYRQ
interaction with 4EHP in cell lysates, endogenous binding partner ([1]; HEK293T cell lysates, streptavidin pull-down): interacted with both eIF4E and 4EHP
interaction with eIF4E in cell lysates [2]: interacted with both eIF4E and 4EHP

B3: 4EHP RE-LL: 4EHP R103L, E149L; auxiliary surface mutant (protein)
chain: MNNKFDALKDDDSGDHDQNEENSTQKDGEKEKTERDKNQSSSKRKAVVPGPAEHPLQYNYTFWYSRRTPGRPTSSQSYEQNIKQIGTFASVEQFWRFYSHMVLPGDLTGHSDFHLFKEGIKPMWEDDANKNGGKWIIRLRKGLASRCWLNLILAMLGEQFMVGEEICGAVVSVRFQEDIISIWNKTASDQATTARIRDTLRRVLNLPPNTIMEYKTHTDSIKMPGRLGPQRLLFQNLWKPRLNVP
binding to endogenous GYF2 [3]: strongly reduced binding to endogenous GYF2
binding to endogenous GYF1 [4]: disrupted binding to endogenous GYF1

B4: 4EHP S99N: 4EHP S99N; dorsal surface mutant (protein, UniProt O60573 1-245, looked up, variant S99N)
Eukaryotic translation …: MNNKFDALKDDDSGDHDQNEENSTQKDGEKEKTERDKNQSSSKRKAVVPGPAEHPLQYNYTFWYSRRTPGRPTSSQSYEQNIKQIGTFASVEQFWRFYNHMVRPGDLTGHSDFHLFKEGIKPMWEDDANKNGGKWIIRLRKGLASRCWENLILAMLGEQFMVGEEICGAVVSVRFQEDIISIWNKTASDQATTARIRDTLRRVLNLPPNTIMEYKTHTDSIKMPGRLGPQRLLFQNLWKPRLNVP
binding to endogenous GYF2 [3]: Binding of GYF2 was not affected by the S99N mutation

B5: 4EHP cap: 4EHP W124A; cap-binding pocket mutant (protein, UniProt O60573 1-245, looked up, variant W124A)
Eukaryotic translation …: MNNKFDALKDDDSGDHDQNEENSTQKDGEKEKTERDKNQSSSKRKAVVPGPAEHPLQYNYTFWYSRRTPGRPTSSQSYEQNIKQIGTFASVEQFWRFYSHMVRPGDLTGHSDFHLFKEGIKPMAEDDANKNGGKWIIRLRKGLASRCWENLILAMLGEQFMVGEEICGAVVSVRFQEDIISIWNKTASDQATTARIRDTLRRVLNLPPNTIMEYKTHTDSIKMPGRLGPQRLLFQNLWKPRLNVP
binding to endogenous GYF2 [3]: still binds to GYF1/2

Kd [5]: 14 nM
B6: GYF2 C+L+NC peptide, ITC (peptide)
chain: KYKLADYRYGREEMLALFLKDNKIPSDLLDKEFLPILQ

Kd [5]: 55 nM
Kd [6]: 4 nM
B7: 4E-BP1 peptide, ITC (peptide)
chain: TRIIYDRKFLMECRNSPVTKTPPRDLPTIPGVTS

binding result [7]: binds
B8: 4E-BP1 peptide (residues T50–S83) with C-terminal GB1 tag, of the competition assays (domain or fragment)
chain: TRIIYDRKFLMECRNSPVTKTPPRDLPTIPGVTS
